Assay outcomes as filed in PubChem.
WT yeast gro inh: growth inhibition of WT strain, primary screen, mitochondrial fusion inhibitor project, WT and mutant strains, chemical genetic | 2.1% of 190,000 active | AID 1362, 2008 | inhibition, % at 10 µM | mitochondrial fusion phenotypic screen; in the data active means inhibition above about 58%; tested in S. cerevisiae
MT stabilize HCS: microtubule stabilizers in HeLa cells, primary screen, imaging, high-content imaging. HeLa tubulin immunostaining HCS, 24 h; share of cells brighter than vehicle mean+2SD. % tubulin-high responders, % at 10 µM. 0.83% of 200,000 active. AID 2205, 2009;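 active means plate Z-score above 3 for both tubulin-high and condensed-nucleus cell shares, with cell loss under 80%, at 10 µM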;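 further: anti alpha tubulin signal scored within the nucleus-defined area of each cell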
KCC2 mod: KCC2 cotransporter modulators, thallium flux, primary screen, cell-based, HEK293 KCC2, FluoZin-2 fluorescence, MLSMR; KCC2 cells, thallium flux FluoZin-2 fluorescence; B-score of Tl+ flux slope (higher = more flux/activation; lower = inhibition) at 10 µM; 2.2% of 190,000 active; AID 1456, 2008;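 active means thallium flux slope and its plate-corrected score both differing from the plate sample mean at a set confidence after two filtering rounds, in either direction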;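 further: slope of fluorescence scaled to starting intensity during 10 to 20 s after thallium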
bCat nuc transl: modulators of beta-catenin nuclear translocation, primary screen, imaging, HeLa cells, immunofluorescence, high-content | nuclear translocation activity, % at 5 µM | AID 1665, 2009 | 0.3% of 190,000 active;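 active means nuclear translocation activity above 50% at 5 µM, with a well cell count of 50 or more; inconclusive means wells under 50 cells across six images, flagged as toxic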;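 further: per-cell ratio of nuclear to cytoplasmic median beta-catenin stain intensity; plate controls were DMSO negative control for no effect and GSK-3 inhibitor IX positive control for full effect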
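Signal – beta-catenin immunofluorescence imaging with DAPI · Test system – human HeLa cell line · Dosing – 5 µM primary single dose, 0.1% DMSO, 0.02–20 µM confirmation series · Measure – % activation, nuclear-to-cytoplasmic median beta-catenin signal ratio per cell · Incubation – 24 h compound exposure at 37°C, 5% CO2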
Pf gametocyte: late stage P. falciparum gametocyte viability inhibitors, primary screen, ATP luminescence, HTS; 0.065% of 150,000 active; inhibition, % at 10.9 µM; AID 743093, 2013; P. falciparum stage V gametocytes, 24 h;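 active means inhibition above the mean plus 3 SD of compounds within the control limits, set per campaign, cut at about 38% in these data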;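 further: 0% = DMSO wells and 100% = medium only without gametocytes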
KCC2 secondary: KCC2 modulators in sodium-free buffer, confirmation, cell-based, HEK293 KCC2, thallium flux, secondary assay; shares compounds with KCC2 mod; FluoZin2 fluorescence; hits give high values; normalised thallium flux (F/F0 slope) at 10 µM; 15% of 3,700 active; AID 1713, 2009;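 active means thallium flux slope above the same plate's solvent-only control mean plus 3 SD; inconclusive means the two replicate wells disagree; inactive means no significant difference from solvent-only control wells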
KCC2 bumet counter: thallium flux persisting under bumetanide in KCC2 cells, confirmation, counter-screen for KCC2 modulator project, cell-based, HEK293 KCC2, FluoZin2, secondary assay 3 | 49% of 3,700 active | normalized thallium flux at 10 µM | shares compounds with KCC2 mod | HEK293-KCC2 + bumetanide/ouabain; hits give high values;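 active means thallium entry rate above the same plate's blocked-transporter control wells by more than 3 SD; inconclusive means the two repeat wells disagree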;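 further: raw slope of fluorescence over initial fluorescence between 10 and 20 s after thallium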
KCC2 sec2: KCC2 modulators without ouabain present, confirmation, cell-based, HEK293 KCC2, thallium flux, FluoZin2, secondary assay 2; shares compounds with KCC2 mod; thallium flux FluoZin2 fluorescence; actives lie on both sides; F/F0 rise rate, 10–20 s post-thallium; normalized thallium flux at 10 µM; 23% of 3,700 active;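 active means thallium flux slope more than 3 SD above or below the plate's solvent-only control mean, mostly below; inconclusive means the two repeat wells disagreed; inactive means no significant shift from solvent-only controls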;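 further: raw slope with 0.1% DMSO as baseline and bumetanide as block control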
HEK counter1: thallium flux modulation in parental HEK cells, confirmation, counter-screen for KCC2 modulator project, cell-based, counterscreen 1; HEK293 parental cells, thallium flux FluoZin2, ouabain; baseline-ratio fluorescence slope, 10–20 s after thallium; shares compounds with KCC2 mod; thallium flux rate (normalised fluorescence) at 10 µM; 46% of 3,700 active; AID 1716, 2009;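 active means thallium flux rate significantly above the same plate's solvent-only control wells, beyond their mean plus 3 SD; inconclusive means the two replicate wells gave conflicting results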
KCC2 retest ouab: KCC2 inhibitors and activators, ouabain retest, confirmation, HEK-KCC2 cells | shares compounds with KCC2 mod | HEK293-KCC2, thallium flux FluoZin2 fluorescence; bidirectional: low = inhibitor, high = activator | raw Tl+ flux slope (below DMSO = inhibition, above = activation) at 10 µM | 48% of 3,700 active;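 active means thallium flux slope beyond 3 SD from same-plate DMSO control mean in most replicates, usually higher, sometimes lower; inconclusive means repeat tests gave conflicting results; inactive means no significant difference from controls in most replicates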;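 further: slope of initial-normalized fluorescence between seconds 10 and 20 after thallium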
HEK counter2: native HEK Tl+ uptake effects, second counter-screen – HEK cells, counterscreen 2, counter-screen for KCC2 modulator project, confirmation; AID 1718, 2009; thallium flux slope at 10 µM; 33% of 3,700 active; HEK293 parental, thallium flux FluoZin-2 fluorescence slope; shares compounds with KCC2 mod;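 active means thallium flux slope above the same plate's solvent-control mean plus 3 SD in both duplicate wells; inconclusive means duplicate wells that disagreed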;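 further: run without ouabain in cells lacking the KCC2 cotransporter; slope of fluorescence scaled to its starting value between 10 and 20 s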
Numbers without * were called inactive; ? = inconclusive; . = no result shown. Only some compounds are listed: those with a hit (about 4% of all), similar ones and a draw of the others.

SMILES	WT yeast gro inh	MT stabilize HCS	KCC2 mod	bCat nuc transl	Pf gametocyte	KCC2 secondary	KCC2 bumet counter	KCC2 sec2	HEK counter1	KCC2 retest ouab	HEK counter2
O=c1c(O)c(-c2ccc3c(c2)OCO3)oc2ccccc12	2.5	9.8	.	-0.4	-5.4	0.0318*	0.169*	0.0515*	0.103*	0.1*	0.0499*
O=C(NNC(=O)c1cccs1)c1ccc(Cl)c(Cl)c1	0.6	1.8	0.37	-2.9	-5.0	.	.	.	.	.	.
CC(=O)c1cccc(NC(=S)NC(=O)c2ccccc2C)c1	19.0	2.8	2.74	0.9	9.7	.	.	.	.	.	.
COC(=O)C1C(=O)C2=C(CC1C)NC(C)=C(C(=O)OCc1ccc(OC)cc1)C2c1ccc(C)o1 (stereo not given)	6.9	2.0	0.0766	.	.	.	.	.	.	.	.
O=C(/C=C/c1ccc(Cl)cc1)Nc1ccccc1N1CCOCC1	2.5	2.1	-1.93	0.9	.	.	.	.	.	.	.
Cc1[nH]n(C(N)=S)c(=O)c1N=Nc1ccc2ccccc2c1	65.9*	7.6	31.9*	0.4	-1.6	0.00588	0.088*	?	0.0271*	0.0363*	0.0191*
O=C(O)c1cccc(-n2cccc2/C=C/[N+](=O)[O-])c1	.	.	-3.08	-0.5	2.0	.	.	.	.	.	.
O=c1[nH]ncc(N/N=C/c2ccccc2)c1Cl	-5.1	1.1	.	5.2	0.9	0.00754	0.00556*	0.0285	0.00792	0.0169	0.00945
CN(C)S(=O)(=O)c1ccc(NC(=O)CSc2ncnc3ccccc23)cc1	-4.5	4.4	-4.04*	2.7	8.2	0.00801	0.00655	0.0263*	0.00717	0.0149*	0.0113
Cc1ccc(C(=O)CSc2nnc(-c3ccco3)n2C)cc1	11.2	5.3	-4.75*	0.3	.	0.00579*	0.00589	0.0312	0.00747	0.0152*	0.0102
O=C(CSc1cccc2cccnc12)Nc1ccc(S(=O)(=O)N2CCOCC2)cc1	.	.	9.57*	0.2	-11.8	0.00604	0.0196*	0.028	0.0156*	?	0.0135*
O=C(ONc1ccc(N=NC(=O)c2ccccc2O)cc1)c1ccccc1	38.0	2.0	-0.0299	3.8	-9.4	.	.	.	.	.	.
O=C(Cc1ccc(Cl)cc1)Nc1ccc2oc(=O)ccc2c1	.	.	-1.02	0.2	-10.1	.	.	.	.	.	.
COc1cc(-c2nnc(SC/C=C/c3ccccc3)n2N)cc(OC)c1OC	-0.4	2.3	-6*	0.2	-16.4	0.00801	0.00505	0.0315	0.00708	0.0184	0.0106
CC1CC(C)CN(C(=O)CCCn2c(=S)[nH]c3ccccc3c2=O)C1 (stereo not given)	-14.1	5.2	5.37*	-0.4	-4.0	0.00541	0.0293*	0.0351	0.0106*	?	?
CN(C)c1ccc(-c2n[nH]c(=S)n2-c2ccccc2)cc1	-1.3	5.3	0.971	-0.4	.	.	.	.	.	.	.
O=C(Nc1nnc(-c2ccc(Cl)cc2)o1)C1CCCCC1	15.8	.	5.26*	2.4	.	0.00545	0.0217*	0.035	0.0151*	0.0285*	0.018*
CC(=O)c1sc(N/N=C\c2ccccc2O)nc1C	8.2	.	-1.2	1.0	1.7	.	.	.	.	.	.
Oc1c(N=NC(=S)Nc2ccccc2F)c2ccccc2n1Cc1ccccc1F	-11.4	3.7	11.2*	0.7	-8.9	0.00553	0.034*	0.0337	0.0117*	0.0255*	?
CN(CCO)c1cc(Sc2nc3ccccc3s2)c2nonc2c1[N+](=O)[O-]	5.8	4.4	.	.	.	0.00596	0.015*	0.0333	0.0143*	?	0.0169*
Cc1cc(C)c(NC(=S)NCC2CCN(C(C)c3ccccc3)C2)c(C)c1 (stereo not given)	26.3	5.1	0.524	-0.2	-36.7	.	.	.	.	.	.
CCOc1ccccc1N1CCN(c2nc3ccccc3nc2C(C#N)C(=O)OC)CC1 (stereo not given)	0.4	4.2	.	-0.2	-11.4	0.00581	0.00417	0.0289	0.00677	0.0182	0.0101
c1ccc2c3c([nH]c2c1)-c1[nH]ncc1CC3	12.4	4.8	-1.24	-0.8	.	.	.	.	.	.	.
O=C(Nc1ccc2nc3n(c(=O)c2c1)CCCC3)c1cc([N+](=O)[O-])ccc1F	-6.8	3.0	-3.05*	.	.	0.00975	0.00634	0.035	?	0.018	0.0102
O=C(COc1cccnc1[N+](=O)[O-])Nc1cccc(S(=O)(=O)N2CCCCC2)c1	4.3	3.5	0.104	-3.3	.	.	.	.	.	.	.
COc1cccc(C(c2sc3nc(C)nn3c2O)N2CCc3ccccc3C2)c1 (stereo not given)	12.1	1.9	0.325	-0.7	.	.	.	.	.	.	.
O=C(Nc1nnc(-c2ccc(Cl)cc2)o1)Nc1ccccc1Cl	-5.3	2.8	3.49*	0.0	.	0.00917	0.0263*	0.0345	?	0.0263	?
C=Cn1cc[n+](CC(=O)c2ccc(-c3ccccc3)cc2)c1	.	.	.	.	-40.8	.	.	.	.	.	.
S=C1NCCNC(=S)NCCOCCOCCOCCN1	-0.5	3.2	1.08	-1.7	6.3	.	.	.	.	.	.
COC(=O)C1=C(C)N(CCCC(=O)O)C(=O)NC1c1cc2c(cc1[N+](=O)[O-])OCO2 (stereo not given)	16.2	2.2	3.71*	0.5	.	0.00677	?	0.0277	0.00727	0.0181	0.00983
